The term IC50 denotes the concentration that gives 50% inhibition. For orientation: GI50 means the concentration that inhibits growth by half.

Converted amounts (≈) assume the structure as drawn. The source made the active and inactive calls. No cut-off for these calls is given here.

A short description of series [1]: Cytotoxicity against BALB/c mouse 3T3 clone A31 cells after 48 hrs by SRB assay method. The format is cell-based. To be noted: A31, 48 h. In outline: (§1)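 Cells plated in growth medium and allowed to attach 24 h (37 °C, 5% CO₂). Time-zero plate fixed with TCA. Serial 4-fold dilutions added for 48 h. Cells fixed with cold TCA, stained with 0.2% SRB, dye solubilized in 10 mM Tris pH 10.5, absorbance read at 510 nm. GI50 is 50% absorbance reduction versus solvent controls, by linear regression. K562 counted by Coulter counter instead. 5-FU reference.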
A general note: Sulforhodamine B stains cellular protein and so reports cell mass.

Series [2] can be described thus: Inhibition of Leishmania major CK1.2 using RRKHAAIGpSAYSITA as substrate and [gamma-33P]ATP after 30 mins by scintillation counting. In outline: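 Recombinant His-tagged L. major CK1.2 from E. coli, purified on cobalt beads. Assayed as for the porcine enzyme: CKS peptide substrate, 15 μM [γ-³³P]ATP, 30 min at 30 °C, P81 capture and scintillation counting. Activity as % of the no-inhibitor value.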

Series [3] in a line: Cytotoxicity against human K562 cells assessed as growth inhibition after 48 hrs by Coulter counter cell counting.
Series [4] can be described thus: Inhibition of native porcine brain CK1 delta/epsilon using RRKHAAIGpSAYSITA as substrate and [gamma-33P]ATP after 30 mins by scintillation counting. The arrangement: species or system Sus scrofa. In outline: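 Native porcine brain CK1δ/ε, in threefold-diluted buffer A (25 mM Mops pH 7.2, 15 mM MgCl₂, 5 mM EGTA, 1 mM DTT, phosphatase inhibitors). 25 μM CKS peptide substrate, 15 μM [γ-³³P]ATP, 30 min at 30 °C. Stopped on P81 paper, washed in 1% phosphoric acid, counted by scintillation. Blank subtracted; activity as % of the no-inhibitor value; DMSO controls.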

The subject of series [5] is Leishmania major. Nature of the series: Antileishmanial activity against promastigote form of Leishmania major MHOM/IL/81/BNI after 96 hrs by spectrofluorimetric micromethod. Format: functional, organism-based.
A short description of series [6]: Cytotoxicity against human HuTu 80 cells assessed as growth inhibition after 48 hrs by SRB assay method. Format: cell-based, HuTu80. In outline: as §1
Series [7] in a line: Therapeutic index, ratio of IC50 for BALB/c mouse peritoneal macrophages to IC50 for amastigote form of Leishmania major (MHOM/IL/81/BNI) in BALB/c mouse peritoneal macrophages. To be noted: read-out: Ratio IC50.
Series [8] in a line: Cytotoxicity against human M14 cells assessed as growth inhibition after 48 hrs by SRB assay method. Format: cell-based. In outline:
as §1

Series [9] is described as follows: Therapeutic index, ratio of IC50 for BALB/c mouse peritoneal macrophages to IC50 for promastigote form of Leishmania major (MHOM/IL/81/BNI). To be noted: read-out: Ratio IC50.
Series [10] in a line: Cytotoxicity against BALB/c mouse peritoneal macrophages assessed as cell viability after 48 hrs by trypan blue dye exclusion method. The format is cell-based. To be noted: Peritoneal macrophage cell.
Another series deals with Leishmania amazonensis. As to the kind of experiment: Antileishmanial activity against axenic amastigote stage of Leishmania amazonensis MHOM/BR/76/LTB-012 by MTT method. The format is functional, organism-based. In outline: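 Axenic amastigotes, grown in MAA/20 medium at 32 ± 1 °C. IC50 by MTT micromethod; compounds from 10 mM DMSO stocks, DMSO ≤1% final.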
On the technique in general: Tetrazolium dyes change colour on reduction, which living cells bring about.

Series [11] can be described thus: Cytotoxicity against human DU145 cells assessed as growth inhibition after 48 hrs by SRB assay method. The format is cell-based, DU-145. In outline: as §1
Series [12] is described as follows: Therapeutic index, ratio of IC50 for BALB/c mouse 3T3 clone A31 cells to IC50 for promastigote form of Leishmania major (MHOM/IL/81/BNI). The format is cell-based. To be noted: read-out: Ratio IC50.
A short description of series [13]: Cytotoxicity against human MCF7 cells assessed as growth inhibition after 48 hrs by SRB assay method. Format: cell-based. In outline:
as §1

The nature of series [14]: Cytotoxicity against human HT-29 cells assessed as growth inhibition after 48 hrs by SRB assay method. The format is cell-based. In outline: as §1
The test system of series [15] is Leishmania major. As to the kind of experiment: Antileishmanial activity against amastigote form of Leishmania major MHOM/IL/81/BNI amastigote in Balb/c mouse peritoneal macrophages after 4 days by May-Grunwald-Giemsa staining-based microscopic analysis. Format: functional, organism-based. To be noted: 96 h. The method, boiled down: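 Peritoneal macrophages from Balb/c mice, 1.5 10⁵ cell/mL in RPMI 1640 + 15% FBS, left 24 h on glass slides (37 °C, 5% CO₂), then infected 24 h with stationary-phase promastigotes (1.5 × 10⁶/mL). Washed cultures exposed to 100, 10, 1 and 0.1 µM for 4 days. Fixed with methanol, Giemsa-stained. Amastigotes counted in 100 macrophages per duplicate well; IC50 from amastigotes/macrophage. Done twice.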

A short description of series [16]: Cytotoxicity against human H460 cells assessed as growth inhibition after 48 hrs by SRB assay method. The format is cell-based, NCI-H460. In outline:
as §1

Take `CN(C)c1nccn2c(-c3ccncc3)c(-c3ccccc3)nc12`: the IC50 was 155 µM in [1]; 0.48 µM in series [2]; 2.4 µM in series [4]; 31.3 µM in the series on Leishmania major [5]; 144 µM in [10]; 9.4 µM in the series on Leishmania major [15]. Moreover, the GI50 at 48 h in series [3] was determined as 48 µg/mL (≈ 152 µM); in series [6], 50 µg/mL (≈ 159 µM); in series [8], 84 µg/mL (≈ 266 µM); in series [11] it was 90 µg/mL (≈ 285 µM); in series [13] it was 32 µg/mL (≈ 101 µM); in series [14], 56 µg/mL (≈ 178 µM). In addition, the GI50 at 48 h in series [16] came out at 70 µg/mL (≈ 222 µM). Also, the selectivity ratio was determined as 15.3 in series [7], 4.6 in series [9] and 5 in series [12]. Moreover, the outcome with Leishmania amazonensis was inactive.
As to `Fc1ccc(-c2nc3c(NCCN4CCOCC4)nccn3c2I)cc1`, the IC50 in [1] is more than 268 µM; in [2], more than 10 µM; in series [4], more than 10 µM; in the series on Leishmania major [5], 2.8 µM; in series [10] it was 93.2 µM; in the series with Leishmania major [15], 0.2 µM. Also, the GI50 at 48 h in series [3] is more than 125 µg/mL; in [6], 73 µg/mL (≈ 156 µM); in [8], more than 125 µg/mL; in [11] it was more than 125 µg/mL; in series [13], more than 125 µg/mL; in series [14], more than 125 µg/mL. For the same molecule, the GI50 at 48 h in series [16] was more than 125 µg/mL. Besides, the values for the selectivity ratio in series [7], in series [9] and in [12] were 466, 33.3 and more than 95.6, respectively. The result in the series with Leishmania amazonensis was inactive.
With `CN(C)c1nccn2c(-c3ccncc3)c(-c3ccc(F)cc3)nc12`, the half-maximal inhibitory concentration (IC50) is more than 375 µM in series [1]; 0.99 µM in series [2]; 2.1 µM in series [4]; 6.4 µM in the series on Leishmania major [5]; 42 µM in [10]; 0.8 µM with Leishmania major [15]. Moreover, the concentration for 50% growth inhibition (GI50) at 48 h in series [3] was more than 125 µg/mL; in series [6] it was 77 µg/mL (≈ 231 µM); in series [8], more than 125 µg/mL; in [11], more than 125 µg/mL; in series [13], 52 µg/mL (≈ 156 µM); in series [14], more than 125 µg/mL. For the same molecule, in series [16], the GI50 at 48 h was more than 125 µg/mL. Further, the selectivity ratio in series [7] was 52.5; in [9], 6.6; in series [12], more than 58.6. Also, the result with Leishmania amazonensis was inactive.

The record behind these values is ChEMBL document CHEMBL3632541, “Synthesis, antileishmanial activity and cytotoxicity of 2,3-diaryl- and 2,3,8-trisubstituted imidazo[1,2-a]pyrazines” (Eur J Med Chem, 2015).
